Data on three compounds can be found in ChEMBL document CHEMBL4390676, “Discovery of Bisubstrate Inhibitors for Protein N-Terminal Methyltransferase 1” (J Med Chem, 2019).

Calls of active or inactive are those of the source. The rule behind the calls is not given here. Residues, ends and D or L forms follow the SMILES beside them. *: point of attachment. X1 = Nc1ncnc2c1ncn2[C@@H]1O[C@H](CN(CCCN2CCC[C@H]2C(=O)*)CC[C@H](N)C(=O)O)[C@@H](O)[C@H]1O

By IC50 is commonly meant the midpoint of a concentration-inhibition curve.

The target of test [1] is T1, N-terminal Xaa-Pro-Lys N-methyltransferase 1 (Homo sapiens, UniProt Q9BV86).
T1 sequence (Q9BV86 whole entry): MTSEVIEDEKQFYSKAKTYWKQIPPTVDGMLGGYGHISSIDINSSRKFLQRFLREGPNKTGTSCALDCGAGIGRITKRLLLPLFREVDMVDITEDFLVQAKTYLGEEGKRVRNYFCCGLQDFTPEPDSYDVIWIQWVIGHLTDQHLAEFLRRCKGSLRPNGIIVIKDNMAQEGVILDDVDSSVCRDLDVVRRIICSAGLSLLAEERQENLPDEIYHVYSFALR
Briefly: Inhibition of recombinant human full-length His6-tagged NTMT1 (1 to 222 residues) expressed in Escherichia coli BL21-CodonPlus(DE3)-RIL competent cells using peptide substrate in presence of SAM by fluorescence assay. In a few lines: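 SAHH-coupled fluorescence assay that tracks SAH formation by NTMT1. SAM and peptide substrate GPKRIA are each at their Km values. IC50 is taken from dose–response curves, n = 3.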

For test [2], the target named is T2, N-terminal Xaa-Pro-Lys N-methyltransferase 1 (Homo sapiens) (UniProt Q9BV86).
T2 sequence (whole entry): T1 sequence (Q9BV86 whole entry)
The test is described as follows: Inhibition of recombinant human full-length His6-tagged NTMT1 (1 to 222 residues) expressed in Escherichia coli BL21-CodonPlus(DE3)-RIL competent cells at 10 uM using GPKRIA as substrate preincubated for 10 mins in presence of SAM followed by substrate addition by fluorescence assay.

The target in test [3] is T3, Histone-lysine N-methyltransferase EHMT2 (Homo sapiens) (UniProt Q96KQ7).
T3 sequence (whole entry): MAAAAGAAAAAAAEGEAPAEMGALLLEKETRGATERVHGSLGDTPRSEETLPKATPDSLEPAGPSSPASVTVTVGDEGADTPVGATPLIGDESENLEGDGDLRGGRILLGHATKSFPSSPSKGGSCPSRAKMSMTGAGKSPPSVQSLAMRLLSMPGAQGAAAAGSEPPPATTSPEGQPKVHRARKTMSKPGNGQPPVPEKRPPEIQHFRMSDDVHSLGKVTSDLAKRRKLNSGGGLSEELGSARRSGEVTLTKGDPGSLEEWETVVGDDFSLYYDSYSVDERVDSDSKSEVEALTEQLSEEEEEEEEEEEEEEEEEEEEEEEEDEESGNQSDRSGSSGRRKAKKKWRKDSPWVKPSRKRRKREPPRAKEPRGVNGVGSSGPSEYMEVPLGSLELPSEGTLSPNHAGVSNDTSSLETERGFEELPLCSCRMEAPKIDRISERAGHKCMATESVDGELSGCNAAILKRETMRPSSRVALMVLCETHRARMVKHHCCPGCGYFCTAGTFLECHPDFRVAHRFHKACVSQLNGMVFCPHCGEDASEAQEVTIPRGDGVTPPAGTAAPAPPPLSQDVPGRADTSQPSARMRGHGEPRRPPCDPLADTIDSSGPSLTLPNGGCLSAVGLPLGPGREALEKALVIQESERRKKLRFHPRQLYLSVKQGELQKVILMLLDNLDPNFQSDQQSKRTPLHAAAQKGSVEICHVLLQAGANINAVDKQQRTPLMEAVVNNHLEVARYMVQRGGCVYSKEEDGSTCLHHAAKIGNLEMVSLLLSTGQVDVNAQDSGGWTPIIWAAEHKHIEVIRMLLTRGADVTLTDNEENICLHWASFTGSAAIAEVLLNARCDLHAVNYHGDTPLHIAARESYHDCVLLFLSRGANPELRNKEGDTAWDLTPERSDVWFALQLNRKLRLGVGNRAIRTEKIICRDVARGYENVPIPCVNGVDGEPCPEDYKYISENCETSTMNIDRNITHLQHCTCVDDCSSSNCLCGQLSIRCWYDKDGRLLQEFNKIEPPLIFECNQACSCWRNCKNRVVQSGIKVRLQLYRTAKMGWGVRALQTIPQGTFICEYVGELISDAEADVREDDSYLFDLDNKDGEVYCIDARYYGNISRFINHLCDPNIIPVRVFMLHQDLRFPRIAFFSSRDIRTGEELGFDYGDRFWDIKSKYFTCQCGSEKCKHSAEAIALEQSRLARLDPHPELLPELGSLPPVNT
Briefly: Inhibition of human His-tagged G9a (913 to 1193 residues) expressed in Escherichia coli BL21-CodonPlus(DE3)-RIL assessed as enzyme residual activity at 100 uM using H3-21 peptide as substrate preincubated for 10 mins in presence of SAM followed by substrate addition by fluorescence assay relative to control. In a few lines: (§1)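 Selectivity panel with inhibitor at 3.3, 10, 33 or 100 μM. Enzyme activity is given as percent of control, mean of duplicate experiments (n = 2).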

The target in test [4] is T4, Histone-lysine N-methyltransferase SETD7 (Homo sapiens) (UniProt Q8WTS6).
T4 sequence (whole entry): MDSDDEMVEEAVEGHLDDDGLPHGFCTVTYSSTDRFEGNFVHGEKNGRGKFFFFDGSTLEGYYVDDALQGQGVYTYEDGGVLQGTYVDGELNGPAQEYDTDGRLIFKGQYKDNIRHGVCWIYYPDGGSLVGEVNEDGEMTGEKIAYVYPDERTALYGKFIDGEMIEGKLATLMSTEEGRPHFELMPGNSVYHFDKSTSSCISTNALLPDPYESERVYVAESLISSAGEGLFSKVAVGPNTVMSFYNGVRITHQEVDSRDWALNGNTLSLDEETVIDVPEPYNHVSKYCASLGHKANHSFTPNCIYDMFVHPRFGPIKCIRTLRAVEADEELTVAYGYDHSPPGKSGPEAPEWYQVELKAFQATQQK
Briefly: Inhibition of human His-tagged SETD7 (1 to 366 residues) expressed in Escherichia coli assessed as enzyme residual activity at 10 uM using H3-21 peptide as substrate preincubated for 10 mins in presence of SAM followed by substrate addition by fluorescence assay relative to control. Summed up:
as §1

In test [5] the target is T2, N-terminal Xaa-Pro-Lys N-methyltransferase 1 (Homo sapiens). The test is described as follows: Inhibition of recombinant human full-length His6-tagged NTMT1 (1 to 222 residues) expressed in Escherichia coli BL21-CodonPlus(DE3)-RIL competent cells assessed as residual enzyme activity at 10 uM using GPKRIA as substrate preincubated for 10 mins in presence of SAM followed by substrate addition by fluorescence assay relative to control. In a few lines:
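NTMT1 residual activity […] with SAM and GPKRIA at Km. Values are means of triplicate experiments (n = 3).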

For test [6], the target named is Protein arginine N-methyltransferase 1 (Rattus norvegicus, UniProt Q63009). Briefly: Inhibition of rat His6-tagged PRMT1 expressed in Escherichia coli BL21(DE3) using H4-21 peptide as substrate preincubated for 10 mins in presence of SAM followed by substrate addition by fluorescence assay.
A short description of test [7]: Inhibition of Trypanosoma brucei N-terminal His6-tagged PRMT7 expressed in Escherichia coli BL21-CodonPlus(DE3)-RIL using H4-21 peptide as substrate preincubated for 10 mins in presence of SAM followed by substrate addition by fluorescence assay.
Test [8] has as its target T2, N-terminal Xaa-Pro-Lys N-methyltransferase 1 (Homo sapiens). The test is described as follows: Inhibition of recombinant human full-length His6-tagged NTMT1 (1 to 222 residues) expressed in Escherichia coli BL21-CodonPlus(DE3)-RIL competent cells assessed as reduction in GPKRIA di-methylation at 100 nM preincubated for 10 mins in presence of SAM followed by GPKRIA addition and measured after 20 mins by MALDI TOF-MS analysis. In a few lines: (§2)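 Orthogonal MALDI-MS assay that directly follows α-N-amine methylation of substrate peptide GPKRIA by NTMT1 over 20 min. Methylated peptide products were monitored by mass spectrometry.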

For test [9] the target is unchanged. The test is described as follows: Bi-substrate inhibition of recombinant human full-length His6-tagged NTMT1 (1 to 222 residues) expressed in Escherichia coli BL21-CodonPlus(DE3)-RIL competent cells using varying levels of GPKRIA as substrate preincubated for 10 mins in presence of varying levels of SAM followed by substrate addition by fluorescence assay. Summed up:
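Kinetic mechanism study in the SAHH-coupled fluorescence assay. IC50 curves were run at varying SAM with fixed GPKRIA, and at varying GPKRIA with fixed SAM. IC50 values were plotted against SAM or peptide concentration by linear regression.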

For test [10] the target is unchanged. The test is described as follows: Inhibition of recombinant human full-length His6-tagged NTMT1 (1 to 222 residues) expressed in Escherichia coli BL21-CodonPlus(DE3)-RIL competent cells assessed as reduction in GPKRIA trimethylation at 100 nM preincubated for 10 mins in presence of SAM followed by GPKRIA addition and measured after 20 mins by MALDI TOF-MS analysis. Summed up: as §2

For test [11], the target named is T4, Histone-lysine N-methyltransferase SETD7 (Homo sapiens). The test is described as follows: Inhibition of human His-tagged SETD7 (1 to 366 residues) expressed in Escherichia coli assessed as enzyme residual activity at 33 uM using H3-21 peptide as substrate preincubated for 10 mins in presence of SAM followed by substrate addition by fluorescence assay relative to control. Summed up: as §1

Test [12] has the same target. Briefly: Inhibition of human His-tagged SETD7 (1 to 366 residues) expressed in Escherichia coli assessed as enzyme residual activity at 3.3 uM using H3-21 peptide as substrate preincubated for 10 mins in presence of SAM followed by substrate addition by fluorescence assay relative to control. In a few lines:
as §1

Test [13] has as its target Protein arginine N-methyltransferase 1 (Rattus norvegicus) (UniProt Q63009). The test is described as follows: Inhibition of rat His6-tagged PRMT1 expressed in Escherichia coli BL21(DE3) assessed as enzyme residual activity at 3.3 uM using H4-21 peptide as substrate preincubated for 10 mins in presence of SAM followed by substrate addition by fluorescence assay relative to control. Summed up: as §1

Protein arginine N-methyltransferase 1 (Rattus norvegicus), sequence (Q63009 whole entry, looked up): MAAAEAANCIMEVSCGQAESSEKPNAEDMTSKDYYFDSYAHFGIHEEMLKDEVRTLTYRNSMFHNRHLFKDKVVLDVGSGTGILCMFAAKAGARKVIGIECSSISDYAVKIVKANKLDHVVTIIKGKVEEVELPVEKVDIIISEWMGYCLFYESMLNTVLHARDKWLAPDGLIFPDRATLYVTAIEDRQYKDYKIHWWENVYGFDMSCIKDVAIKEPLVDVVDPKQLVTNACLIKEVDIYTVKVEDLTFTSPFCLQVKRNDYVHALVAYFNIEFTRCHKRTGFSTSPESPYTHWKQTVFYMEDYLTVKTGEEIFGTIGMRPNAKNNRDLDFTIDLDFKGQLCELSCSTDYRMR
Protein arginine N-methyltransferase 1, sequence (Q63009 whole entry): as the sequence (Q63009 whole entry, looked up) above

As to `N=C(N)NCCC[C@H](NC(=O)[C@H](CCCNC(=N)N)NC(=O)[C@H](CCCNC(=N)N)NC(=O)[C@@H]1CCCN1C(=O)CNCCCN(CC[C@H](N)C(=O)O)C[C@H]1O[C@@H](n2cnc3c(N)ncnc32)[C@H](O)[C@@H]1O)C(=O)N[C@@H](CO)C(N)=O`, in test [1], the IC50 was 0.94 µM.

In the case of `Nc1ncnc2c1ncn2C1O[C@H](CN(CCCN2CCC[C@H]2C(=O)O)CC[C@H](N)C(=O)O)[C@@H](O)[C@H]1O` (single isomer, unassigned), in [2], the inhibition entry is “inactive”.

As for `CC[C@H](C)[C@H](NC(=O)[C@H](CCCNC(=N)N)NC(=O)[C@H](CCCCN)NC(=O)[C@@H]1CCCN1C(=O)[C@@H]1CCCN1CCCN(CC[C@H](N)C(=O)O)C[C@H]1O[C@@H](n2cnc3c(N)ncnc32)[C@H](O)[C@@H]1O)C(=O)N[C@@H](C)C(N)=O` (X1-PKRIA-NH2), the Activity came to 78% in [3]; 99% in [4]; 14% in test [5]; 97% in [11]; 94% in test [12]; 97% in test [13]. For the same compound, the IC50 in test [6] was more than 33 µM; in test [7], more than 10 µM. Moreover, the inhibition result in [8], in test [9] and in test [10] was “Active” each time.
